High-throughput results from PubChem.
H69AR inhibit: blocks growth of human H69AR lung tumor cells; H69AR lung tumor viability, ATP luminescence, 72 h; hits give low values; viability, % at 10 µM; actives 6% (n = 85,000); AID 598;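 active = viability at or below 40%; inactive = viability above 40%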;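 note: multidrug resistant small cell line overexpressing MRP-1 efflux transporter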
PTEN del growth: PTEN-deleted cell growth suppression | HCT116 PTEN-null viability, CellTiter-Glo, 60 h; hits give low values | viability, % at 10 µM | actives 1.2% (n = 140,000) | AID 827;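 active = viability at or below a set limit, 4 SD under the median of all tested compounds, cut at about 3.7% in these data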;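 note: PTEN knockout HCT116 line with beta catenin targeted HCT116 as companion control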
HCT116 bCat-KO: beta-catenin-lacking colon tumor cell growth suppression; viability, % at 10 µM; actives 1.5% (n = 140,000); AID 818; HCT116 beta-catenin knockout viability, CellTiter-Glo, 60 h; hits give low values;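 active = viability at or under a set limit, the compound median less 4 SD, cut at about 6% in these data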
Lung fibro prol: blocks proliferation of human lung fibroblasts | LL 47 human lung fibroblast viability, ATP luminescence; hits give low values | actives 1.1% (n = 85,000) | viability, % at 10 µM;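 active = viability at or below 50% in the single dose screen; inactive = viability above 50%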;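 note: compound exposure lasted 72 h before the ATP readout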
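Assay system: human lung fibroblast line LL 47, low passage. Input: 1,150 fibroblasts seeded per well. Times: overnight cell rest, 72 h compound treatment at 37 °C. Evaluation: % viability of median cell-only signal. Technique: luminescent ATP detection, CellTiter-Glo. Control set: cell-only wells, no compound.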
HUVEC prolif 384: human endothelial cell proliferation inhibition; actives 1.1% (n = 86,000); HUVEC proliferation, CellTiter-Glo luminescence, 72 h; hits give low values; viability, % at 10 µM (by protocol); AID 648;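 active = viability at or below 30%; inactive = viability above 30%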
Of the large screens only hits and unclear results are named; the others gave an inactive call. The full list was thinned out, with hits kept by preference.

CN1Cc2cccnc2N(C)Cc2cc(Cl)ccc21	none (no result: H69AR inhibit, Lung fibro prol, HUVEC prolif 384)
CCC(=NCc1cccnc1)c1c(O)n(Cc2ccccc2)c(=O)[nH]c1=O	none
Clc1cnc(Oc2ccc(Oc3ncc(Cl)cc3Cl)cc2)c(Cl)c1	none
CCOC(=O)c1c(-n2c(C)cc(C=C3C(=O)NC(=S)NC3=O)c2C)sc2c1CCCC2	HCT116 bCat-KO 3.8 (no result: H69AR inhibit, Lung fibro prol, HUVEC prolif 384)
COP(=O)(OC)C1(Nc2ccc(C)cc2)CCCCC1	none
COc1cc(/C=C/[N+](=O)[O-])ccc1O	PTEN del growth 3.3, HCT116 bCat-KO 4.0 (no result: H69AR inhibit, Lung fibro prol, HUVEC prolif 384)
O=c1cccc2n1CC1CC2CN(C(c2ccccc2)c2sc3ncnn3c2O)C1 (stereo not given)	none
Cn1c(C(=O)O)c(CC(=O)N2CCN(Cc3ccccc3)CC2)c2ccccc21	none (no result: H69AR inhibit, Lung fibro prol, HUVEC prolif 384)
C/C(=N\Nc1cccc2ccccc12)c1c(O)n(Cc2ccccc2)c(=O)[nH]c1=O	none (no result: H69AR inhibit, Lung fibro prol, HUVEC prolif 384)
C=CCn1c(O)c(C=NCCCOc2ccc(CC)cc2)c(=O)[nH]c1=S	H69AR inhibit 31
COc1ccc(N=C2SCCCN2C)cc1	none
CN1CCN(c2ccc([N+](=O)[O-])c(NCC3CCCO3)c2)CC1 (stereo not given)	none (no result: H69AR inhibit, Lung fibro prol, HUVEC prolif 384)
CCCCC1(CCCC)C(=O)NC(=Nc2cccc(C)c2)NC1=O	H69AR inhibit 7.8
CCOC(=O)C1=C(N)Oc2cc(C)oc(=O)c2C12C(=O)N1c3c(cccc32)C(C)=CC1(C)C (stereo not given)	none
COc1cc(/C=C2/C(=O)NC(=O)N(c3ccccc3)C2=O)ccc1O	none (no result: H69AR inhibit, Lung fibro prol, HUVEC prolif 384)
O=C(Nc1ccc(Cl)cc1)Nc1nccs1	H69AR inhibit 29
CC(C)CCOC(=O)c1c(N)n(CC2CCCO2)c2nc3ccccc3nc12 (stereo not given)	none
N#Cc1cc2c(nc1SCC(=O)Nc1cc(Cl)ccc1Cl)C1CCN2CC1	H69AR inhibit 1.8, PTEN del growth 0.7, HCT116 bCat-KO 1.1, Lung fibro prol 7.1, HUVEC prolif 384 5.5
Nc1cc(Cl)c2nonc2c1[N+](=O)[O-]	PTEN del growth 2.2, HCT116 bCat-KO 4.9 (no result: H69AR inhibit, Lung fibro prol, HUVEC prolif 384)
O=C(c1ccc2c(=O)n(Cc3ccc4c(c3)OCO4)c(=S)[nH]c2c1)N1CCC2(CC1)OCCO2	H69AR inhibit 32
CCOC(=O)C1=C(N)Oc2cc(C)oc(=O)c2C12C(=O)N1c3c(cc(OC)cc32)C(C)=CC1(C)C (stereo not given)	H69AR inhibit 31
CCOCCCN=Cc1c(O)n(Cc2ccccc2)c(=O)[nH]c1=O	none
Cc1ccc(N(C)C(=O)Oc2ccc(C(=O)c3ccc(Cl)cc3)cc2)cc1	none (no result: H69AR inhibit, Lung fibro prol, HUVEC prolif 384)
CC(C)OC(=O)c1c(N)n(CC2CCCO2)c2nc3ccccc3nc12 (stereo not given)	H69AR inhibit 34 (no result: Lung fibro prol)
CCN1/C(=C\C=C\C2=[N+](CC)c3ccccc3C2(C)C)C(C)(C)c2ccccc21	H69AR inhibit 0.2, PTEN del growth 1.1, HCT116 bCat-KO 1.1, Lung fibro prol 8.7, HUVEC prolif 384 22
CCN(CC)CCNC(=O)c1c(O)c2ccccc2n(Cc2ccccc2)c1=O	H69AR inhibit 27
CC(=O)c1cccc(NC2=NCC(C)S2)c1 (stereo not given)	none
O=C(O)c1nonc1-c1nonc1C(=O)O	none
O=C(CN1CCN(Cc2ccc(Cl)cc2)C1=O)N1CCC2(CC1)OCCO2	none
CCN(CC)CCCNC(=O)c1c(O)c2ccccc2n(Cc2ccccc2)c1=O	H69AR inhibit 9.1
O=C(NCc1ccc(C(=O)N2CCC3(CC2)OCCO3)cc1)c1ccc2c(c1)OCO2	none (no result: PTEN del growth)
CC(C)CCn1c(N)c(C(=O)OCC2CCCO2)c2nc3ccccc3nc21 (stereo not given)	H69AR inhibit 20
CCCC1(CCC)C(=O)NC(=NCc2ccccc2)NC1=O	H69AR inhibit 29
CC(=O)OC(C)(C)/C=C/C(=O)[C@](C)(O)[C@H]1[C@H](O)C[C@@]2(C)[C@@H]3CC=C4[C@H](C[C@H](O)C(=O)C4(C)C)[C@]3(C)C(=O)C[C@]12C	PTEN del growth 1.9, HCT116 bCat-KO 2.4 (no result: H69AR inhibit, Lung fibro prol, HUVEC prolif 384)
C[C@@H]1O[C@@H](O[C@H]2C[C@@H](O)[C@]3(CO)[C@H]4[C@H](O)C[C@]5(C)[C@@H](C6COC(=O)C6)CC[C@]5(O)[C@@H]4CC[C@]3(O)C2)[C@H](O)[C@H](O)[C@H]1O (stereo not given in full)	HCT116 bCat-KO 4.6 (no result: H69AR inhibit, Lung fibro prol, HUVEC prolif 384)
Brc1ccc2c(c1)C(OC1CN3CCC1CC3)c1ccccc1CS2 (stereo not given)	PTEN del growth 2.9, HCT116 bCat-KO 6.0 (no result: H69AR inhibit, Lung fibro prol, HUVEC prolif 384)
CCCCN=Cc1c(O)n(-c2c(C)cc(C)cc2C)c(=O)[nH]c1=O	none
